Our source for the K ass values is ChEMBL document CHEMBL1132962, “1,2-Dibenzamidobenzene inhibitors of human factor Xa” (J Med Chem, 2000).

The target of test [1] is Coagulation factor X (Homo sapiens) (UniProt P00742). The experiment in a line: Apparent association constant against coagulation factor X. In short, it runs like this: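 Purchased human fXa, 3.2 nM final, in buffer of 0.06 M tris, 0.3 M NaCl, pH 7.4, with 1 mg/mL HSA in the enzyme diluent. Inhibitor is added in MeOH at 4–8 concentrations in triplicate, then Bz-Ile-Glu-Gly-Arg-pNA (0.3 mM stock in water) starts the reaction. Hydrolysis is read at 405 nm. Free and bound enzyme come from standard curves. Apparent Kass = [Eb]/[Ef][Io−Ib] at 20–80% inhibition.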

Test [2] has as its target Prothrombin (Homo sapiens) (UniProt P00734). The experiment in a line: Apparent association constant against Coagulation factor II. The method, boiled down:
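Human α-thrombin, 5.9 nM, with chromogenic substrate Bz-Phe-Val-Arg-pNA at 0.2 mM. Uses the same general protocol as the fXa assay: pNA release read at 405 nm, with inhibitors auto-diluted in triplicate. Apparent Kass = [Eb]/[Ef][Io−Ib] at concentrations giving 20–80% inhibition. Values are mean ± SD when n≥3 and the average when n=2.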

Chain of Coagulation factor X (Homo sapiens) (P00742 41-179 limits assumed): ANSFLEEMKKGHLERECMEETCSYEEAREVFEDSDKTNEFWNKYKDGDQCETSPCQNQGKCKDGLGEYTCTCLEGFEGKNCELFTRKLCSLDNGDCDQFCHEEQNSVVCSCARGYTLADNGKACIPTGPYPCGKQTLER
Chain of Coagulation factor X (Homo sapiens) (P00742 235-488 limits assumed): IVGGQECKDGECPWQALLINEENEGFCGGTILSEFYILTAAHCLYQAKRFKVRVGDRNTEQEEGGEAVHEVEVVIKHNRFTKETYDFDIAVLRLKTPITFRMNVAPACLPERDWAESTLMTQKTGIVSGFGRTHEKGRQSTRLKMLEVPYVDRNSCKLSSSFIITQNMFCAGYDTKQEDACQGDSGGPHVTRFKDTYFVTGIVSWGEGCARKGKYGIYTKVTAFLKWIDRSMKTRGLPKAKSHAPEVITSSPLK

`CCCCCCOc1ccc(C(=O)Nc2ccccc2NC(=O)c2ccc(OC)cc2)cc1`: the K ass in test [1] and in test [2] was 0 l M-1 in each case.

`C=Cc1cccc(C(=O)Nc2ccccc2NC(=O)c2ccc(C(C)(C)C)cc2)c1`: the K ass in test [1] was 560000 l M-1; in test [2], 0 l M-1. The like results for `COc1ccc(C(=O)Nc2ccccc2NC(=O)c2ccc(Oc3ccccc3)cc2)cc1` were, in that order, 290000 l M-1 and 0 l M-1.

Turning to `CC(C)(C)c1ccc(C(=O)Nc2ccccc2NC(=O)c2ccccc2)cc1`, the K ass in test [1] is 380000 l M-1; in test [2], 70000 l M-1. As to `COc1ccc(C(=O)Nc2ccccc2NC(=O)c2ccc(OC(C)(C)C)cc2)cc1`, the K ass in test [1] was 820000 l M-1; in test [2] it was 10000 l M-1.

`COc1ccc(C(=O)Nc2ccc(NS(C)(=O)=O)cc2NC(=O)c2ccc(C(C)(C)C)cc2)cc1`: the K ass in test [1] is 7.65e+06 l M-1; in test [2], 110000 l M-1.

For the compound `COc1ccc(C(=O)Nc2ccc(Cl)cc2NC(=O)c2ccc(OC)cc2)cc1`, in test [1], the K ass was 420000 l M-1. With `C=Cc1ccc(C(=O)Nc2ccccc2NC(=O)c2ccc(C(C)(C)C)cc2)cc1`, the K ass in test [1] is 3.05e+06 l M-1; in test [2], 10000 l M-1.

In the case of `COc1ccc(C(=O)Nc2ccccc2NC(=O)c2ccc(OC(C)C)cc2)cc1`, the K ass in test [1] is 1.19e+06 l M-1; in test [2], 40000 l M-1. The like results for `COc1ccc(C(=O)Nc2cc(O)ccc2NC(=O)c2ccc(C(C)(C)C)cc2)cc1` were, in that order, 3.56e+06 l M-1 and 50000 l M-1. With `CCCCOc1ccc(C(=O)Nc2ccccc2NC(=O)c2ccc(OC)cc2)cc1`, the K ass in test [1] is 80000 l M-1; in test [2], 0 l M-1. As to `COc1ccc(C(=O)N(C)c2ccccc2N(C)C(=O)c2ccc(OC)cc2)cc1`, the K ass in test [1] and in test [2] was 0 l M-1 each time. Turning to `COc1ccc(C(=O)Nc2ccc(O)cc2NC(=O)c2ccc(N(C)C)cc2)cc1`, the K ass in test [1] was 2.55e+07 l M-1; in test [2] it was 50000 l M-1. `COc1ccc(C(=O)Nc2ccc(O)cc2NC(=O)c2ccc(OC)cc2)cc1`: the K ass in test [1] is 640000 l M-1; in test [2] it was 20000 l M-1. As to `COc1ccc(C(=O)Nc2ccccc2NC(=O)c2ccc(C(C)(C)C)cc2)cc1`, the K ass in test [1] was 7.31e+06 l M-1; in test [2], 50000 l M-1. Regarding `COc1ccc(C(=O)Nc2cccc(O)c2NC(=O)c2ccc(OC)cc2)cc1`, the K ass is 450000 l M-1 in test [1] and 10000 l M-1 in test [2].

As to `COc1ccc(C(=O)Nc2ccccc2NC(=O)c2ccc(S(=O)(=O)N(C)C)cc2)cc1`, the K ass in test [1] was 660000 l M-1; in test [2], 0 l M-1.

Turning to `COc1ccc(C(=O)Nc2ccc(C(=O)O)cc2NC(=O)c2ccc(OC)cc2)cc1`, the figures for the K ass in test [1] and in test [2] were 320000 l M-1 and 20000 l M-1, respectively. Regarding `COc1ccc(C(=O)Nc2cccc(NC(=O)c3ccc(OC)cc3)c2)cc1`, the K ass in test [1] and in test [2] was 0 l M-1 throughout. Consider `CCc1ccc(C(=O)Nc2ccccc2NC(=O)c2ccc(C(C)(C)C)cc2)cc1`, for which the K ass in test [1] is 10000 l M-1; in test [2], 0 l M-1.

For `COc1cccc(C(=O)Nc2ccccc2NC(=O)c2ccc(C(C)(C)C)cc2)c1`, the K ass is 20000 l M-1 in test [1] and 0 l M-1 in test [2]. In the case of `CCc1ccc(C(=O)Nc2cc(O)ccc2NC(=O)c2ccc(OC)cc2)cc1`, the K ass in test [1] was 2.68e+06 l M-1; in test [2] it was 40000 l M-1.

`COc1ccc(C(=O)Nc2ccc(C)cc2NC(=O)c2ccc(OC)cc2)cc1`: the K ass in test [1] was 450000 l M-1; in test [2], 20000 l M-1. Take `COc1ccc(C(=O)Nc2ccccc2NC(=O)c2ccc(OC)cc2OC)cc1`: the K ass was 520000 l M-1 in test [1] and 20000 l M-1 in test [2]. `CC(C)(C)c1ccc(C(=O)Nc2ccccc2NC(=O)c2ccc(Cl)cc2)cc1`: the K ass in test [1] is 2.92e+06 l M-1; in test [2], 50000 l M-1. Consider `COc1ccc(C(=O)Nc2ccccc2NC(=O)c2ccc(-c3ccccc3)cc2)cc1`, for which the K ass in test [1] was 1.1e+06 l M-1; in test [2] it was 0 l M-1. For `CCOc1ccc(C(=O)Nc2ccccc2NC(=O)c2ccc(OC)cc2)cc1`, the values for the K ass in test [1] and in test [2] were 640000 l M-1 and 0 l M-1, respectively. Turning to `COc1ccc(C(=O)Nc2ccccc2NC(=O)c2ccc([S+](C)[O-])cc2)cc1` (stereo not drawn), the K ass was 430000 l M-1 in test [1] and 0 l M-1 in test [2].

`COc1ccc(C(=O)Nc2ccccc2NC(=O)c2ccc(C(C)(C)OC)cc2)cc1`: the figures for the K ass in test [1] and in test [2] were 2.35e+06 l M-1 and 20000 l M-1, respectively.

Take `COc1ccc(C(=O)Nc2ccccc2NC(=O)c2ccc(SC)cc2)cc1`: the K ass was 1.63e+06 l M-1 in test [1] and 20000 l M-1 in test [2]. As for `COc1ccc(C(=O)Nc2cc(NS(C)(=O)=O)ccc2NC(=O)c2ccc(C(C)(C)C)cc2)cc1`, the K ass in test [1] was 1.3e+07 l M-1; in test [2], 130000 l M-1. Turning to `COc1ccc(C(=O)Nc2ccccc2NC(=O)c2ccc(OC)cc2)cc1`, the K ass in test [1] was 840000 l M-1; in test [2], 20000 l M-1. As for `CCCOc1ccc(C(=O)Nc2ccccc2NC(=O)c2ccc(OC)cc2)cc1`, the values for the K ass in test [1] and in test [2] were 440000 l M-1 and 0 l M-1, respectively. Regarding `CC(C)(C)c1ccc(C(=O)Nc2ccccc2NC(=O)c2cccc(F)c2)cc1`, the K ass in test [1] was 400000 l M-1; in test [2], 0 l M-1. Turning to `COc1ccc(C(=O)Nc2ccccc2NC(=O)c2ccc(C(C)C)cc2)cc1`, the K ass in test [1] was 4.91e+06 l M-1; in test [2], 80000 l M-1. Regarding `COc1ccc(C(=O)Nc2ccccc2NC(=O)c2ccc(C(=O)C(F)(F)F)cc2)cc1`, the K ass was 10000 l M-1 in test [1] and 0 l M-1 in test [2]. For `COc1ccc(C(=O)Nc2cc(C(=O)O)ccc2NC(=O)c2ccc(C(C)(C)C)cc2)cc1`, the K ass in test [1] is 3.99e+06 l M-1; in test [2] it was 80000 l M-1. For `CC(C)(C)c1ccc(C(=O)Nc2ccccc2NC(=O)c2ccc(OC(F)(F)F)cc2)cc1`, the K ass in test [1] and in test [2] was 0 l M-1 throughout. Take `COc1ccc(C(=O)Nc2ccc(OC)cc2NC(=O)c2ccc(OC)cc2)cc1`: the K ass in test [1] was 1.25e+06 l M-1. Turning to `COc1ccc(C(=O)Nc2c(OC)ccc(OC)c2NC(=O)c2ccc(OC)cc2)cc1`, the results for the K ass in test [1] and in test [2] were 770000 l M-1 and 10000 l M-1, respectively. As for `COc1ccc(C(=O)Nc2ccccc2NC(=O)c2ccc(OC)cc2Cl)cc1`, the K ass was 710000 l M-1 in test [1] and 30000 l M-1 in test [2].

Turning to `CC(C)(C)c1ccc(C(=O)Nc2ccccc2NC(=O)c2ccc(F)cc2)cc1`, the K ass is 510000 l M-1 in test [1] and 0 l M-1 in test [2]. As for `COc1ccc(C(=O)Nc2ccccc2NC(=O)c2ccc(S(C)(=O)=O)cc2)cc1`, the K ass is 530000 l M-1 in test [1] and 0 l M-1 in test [2]. Regarding `Cc1ccc(C(=O)Nc2ccccc2NC(=O)c2ccc(C(C)(C)C)cc2)cc1`, the figures for the K ass in test [1] and in test [2] were 280000 l M-1 and 0 l M-1, respectively. As for `COc1ccc(C(=O)Nc2ccccc2N(C)C(=O)c2ccc(OC)cc2)cc1`, the K ass in test [1] is 20000 l M-1; in test [2], 0 l M-1. Take `COc1ccc(C(=O)Nc2ccc(O)cc2NC(=O)c2ccc(C(C)(C)C)cc2)cc1`: in test [2], the K ass is 40000 l M-1. In the case of `COc1ccc(C(=O)Nc2ccccc2NC(=O)c2ccc(N(C)C)cc2)cc1`, the K ass in test [1] was 1.69e+07 l M-1; in test [2], 50000 l M-1. The corresponding values for `COc1ccc(C(=O)Nc2ccc(C(=O)O)cc2NC(=O)c2ccc(C(C)(C)C)cc2)cc1` are 1.28e+07 l M-1 and 70000 l M-1.
